These results are taken from PubChem BioAssay.

The source made the active and inactive calls.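 Rule for the calls, unless noted: active = visual image review flags a hit and inhibition of aggregation exceeds 20%; inconclusive = visual hit but inhibition at or below 20%; inactive = no hit on visual image review.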

Assay [1] in a line: inhibitors of TNFa-induced NFkB p65 translocation, primary screen, imaging, HUVEC, MLSMR starter and 10KST1 sets (AID 438;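 active = inhibition above 20% together with a positive visual image hit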;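 note: compound added about 3h40 before a 20 min TNFalpha stimulation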;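 for inhibition: signal is the nuclear over cytoplasmic p65 intensity ratio per well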). As to conditions: HUVEC TNFa-induced p65 nuclear translocation; cell count: measured here: nuclei count (cytotoxicity indicator), at 2.08 µM; inhibition: at 2 µM, stronger effect = higher value, 0% TNFa-plus-vehicle, 100% no-TNFa wells.
Assay [2] can be described thus: inhibitors of mutant huntingtin aggregation, primary screen, imaging, exon1htt(103Q)mCFP cells, high-content imaging (AID 483).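 For nuclei count: percent of the per-plate median nuclei count of sample wells.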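 Note: compound exposure lasted 3 days before fixation.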 The following applies: exon1htt(103Q)mCFP cell line, aggregate imaging, at 2 µM; inhibition of aggregation: stronger effect = higher value; nuclei count: measured here: cell count, toxicity.
Assay [3] can be described thus: inhibitors of E-selectin induction by TNFa, primary screen, imaging, HUVEC, immunofluorescence, MLSMR starter and 10KST1 sets (AID 487;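 active = visually confirmed hit in the image check and inhibition above 20%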;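 for inhibition: signal is fraction of cell area covered by stained E-selectin grains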;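 for nuclei count: 100% = median nuclei count of all wells on the same plate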). As to conditions: HUVEC TNFalpha-induced E-selectin immunofluorescence imaging, at 2 µM; inhibition: stronger effect = higher value; nuclei count: measured here: cell number, toxicity.
Assay [4] addresses Voltage-gated potassium channel subunit beta-2 (Rattus norvegicus) (UniProt P62483). The assay can be described thus: KvBeta enzyme negative modulators, primary screen, biochemical, NADPH fluorescence (AID 622;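 active = fluorescence slope higher than the sample average by over 3 SD, cut at about -0.22 in these data, passing the limit was not always enough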;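 note: slope of raw intensity against log time taken from 70 to 1610 s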). The following applies: recombinant KvBeta, 4-cyanobenzaldehyde reduction, at 10 µM, stronger effect = higher value.
Assay [5] has the same target. Briefly: KvBeta positive modulators, primary screen, biochemical, NADPH fluorescence (AID 623;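 active = NADPH fluorescence slope more negative than the mean of all samples by about 3 SD, 99.7% confidence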;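 note: fluorescence intensity change per second fitted from 20 to 320 s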). As to conditions: Recombinant KvBeta, NADPH fluorescence decrease slope, 10 min; at 10 µM; stronger effect = lower value.
The target in assay [6] is Muscarinic acetylcholine receptor M4 (Homo sapiens) (UniProt P08173). Briefly: compounds altering M4/GIRK thallium flux, either direction, primary screen, M4 allosteric agonist project, cell-based, HEK293 M4/GIRK, BTC-AM (AID 625;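 active = fluorescence slope after compound addition differing from the mean of all tested samples at 99.7% confidence, mostly higher but some lower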;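 note: thallium influx through GIRK channels coupled to M4 in HEK293 cells with BTC-AM dye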). The following applies: at 10 µM, actives lie on both sides. An outline of the steps: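 Material: HEK293 cells with M4 receptor and GIRK channels; Times: cells overnight at 37 °C, BTC-AM loading 1 h, reads 2 min total; Technique: kinetic BTC-AM fluorescence sampled at 1 Hz, 10 s pre-addition baseline; Read-out basis: slope over 15–24 s of trace normalized to starting intensity; Controls: carbachol positive, DMSO negative.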
Sequence of Muscarinic acetylcholine receptor M4 (Homo sapiens) (P08173 whole entry, looked up): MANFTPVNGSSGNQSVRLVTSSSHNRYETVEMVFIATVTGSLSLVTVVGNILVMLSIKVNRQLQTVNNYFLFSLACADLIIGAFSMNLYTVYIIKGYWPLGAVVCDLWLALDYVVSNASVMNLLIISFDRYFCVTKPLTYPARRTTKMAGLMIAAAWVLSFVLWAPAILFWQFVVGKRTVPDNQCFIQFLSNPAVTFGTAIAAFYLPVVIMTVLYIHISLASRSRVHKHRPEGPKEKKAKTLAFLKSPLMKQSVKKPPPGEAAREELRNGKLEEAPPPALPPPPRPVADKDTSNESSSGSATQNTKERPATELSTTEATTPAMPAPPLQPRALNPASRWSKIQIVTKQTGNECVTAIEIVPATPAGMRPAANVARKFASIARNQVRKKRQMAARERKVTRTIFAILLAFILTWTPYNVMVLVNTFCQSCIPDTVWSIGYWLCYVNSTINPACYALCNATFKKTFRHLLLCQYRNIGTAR

Assay [7] is described as follows: inhibitors of Sendai virus-induced IRF3 signaling, primary screen, TLR/RLR signaling modifier project, cell-based, Sendai virus stimulus, luciferase, 10K MLSCN set (AID 602276;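 active = inhibition at or above 50% at 10 µM; inactive = inhibition below 50%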;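 note: firefly luciferase from ISG56 promoter only with Renilla not read in this screen; 0% = Sendai virus plus DMSO and 100% = medium plus DMSO without virus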). The following applies: HEK293 RL24 IRF3 luciferase reporter, at 10 µM, stronger effect = higher value.
Assay [8] is described as follows: inhibitors of poly I:C-induced TLR3 signaling, primary screen, cell-based, poly I:C stimulus, luciferase, 10K MLSCN set (AID 602277;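 active = inhibition of the reporter signal at or above 50%; inactive = inhibition below 50%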). As to conditions: HEK293-TLR3 RL24 IRF3 luciferase reporter, at 10 µM, stronger effect = higher value. Background: Reporter assays use an easily measured gene product as a stand-in for the process of interest.

Sequence of Voltage-gated potassium channel subunit beta-2 (Rattus norvegicus) (P62483 whole entry, looked up): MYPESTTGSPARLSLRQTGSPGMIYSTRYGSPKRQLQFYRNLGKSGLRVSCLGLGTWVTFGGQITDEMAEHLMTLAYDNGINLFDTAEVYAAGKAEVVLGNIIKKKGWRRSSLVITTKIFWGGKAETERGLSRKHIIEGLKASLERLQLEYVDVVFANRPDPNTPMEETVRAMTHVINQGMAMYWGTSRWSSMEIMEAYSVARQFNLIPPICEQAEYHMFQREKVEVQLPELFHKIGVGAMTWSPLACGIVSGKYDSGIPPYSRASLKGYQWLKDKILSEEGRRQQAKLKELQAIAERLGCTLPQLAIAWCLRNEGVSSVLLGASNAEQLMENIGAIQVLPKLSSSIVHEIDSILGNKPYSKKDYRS

As usually defined, the inhibition is the drop in the measured response relative to a control, in per cent. In the case of `C=CCNC(=O)CSc1ccc(Cl)cc1`, the cell count in assay [1] was found to be 339. Also, the inhibition is 7.4% (inactive) in assay [1], -99.8% (inactive) in assay [3], 5.55% (inactive) in assay [7] and -3.36% (inactive) in assay [8]. Further, in assay [2], the inhibition of aggregation was -7.8% (inactive). Also, the nuclei count in assay [2] is 96%; in assay [3], 101%. Moreover, the fluorescence slope is -0.448 (inactive) in assay [4] and 0.00478 (inactive) in assay [6]. Moreover, the NADPH fluorescence slope in assay [5] was -0.000358 (inactive).

For the molecule `CCC(C)n1[nH]c(=O)c2c(C)cc(C)nc21` (centres undefined), in assay [1], the cell count is 405. The inhibition is 1.8% (inactive) in assay [1], -50.1% (inactive) in assay [3], 6.37% (inactive) in assay [7] and 15.3% (inactive) in assay [8]. Besides, the inhibition of aggregation in assay [2] was 2.2% (inactive). Also, the nuclei count was found to be 101% in assay [2] and 108% in assay [3]. Also, the fluorescence slope in assay [4] was -0.565 (inactive); in assay [6], 0.00534 (inactive). Further, the NADPH fluorescence slope in assay [5] is -5.9e-05 (inactive).

For the molecule `Cc1nc(NC2=NCN(CCCN3CCOCC3)CN2)nc2c(C)cccc12`, the cell count in assay [1] was 552. Further, the inhibition was 12.1% (inactive) in assay [1], 35.4% (inactive) in assay [3], 26.7% (inactive) in assay [7] and 31.4% (inactive) in assay [8]. The inhibition of aggregation in assay [2] is 0.1% (inactive). Moreover, the nuclei count in assay [2] was determined as 73.7%; in assay [3], 97.1%. Moreover, the fluorescence slope is -0.571 (inactive) in assay [4] and 0.00567 (inactive) in assay [6]. Moreover, the NADPH fluorescence slope in assay [5] was -6.5e-05 (inactive).

In the case of `COc1ccccc1-c1noc(-c2cccnc2)n1`, the cell count in assay [1] turned out to be 405. Besides, the inhibition in assay [1] is 0% (inactive); in assay [3] it was -6.3% (inactive); in assay [7] it was -24.5% (inactive); in assay [8], -87.9% (inactive). Further, the inhibition of aggregation in assay [2] was -5.9% (inactive). Also, the nuclei count was determined as 106% in assay [2] and 125% in assay [3]. For the same molecule, the fluorescence slope in assay [4] was -0.568 (inactive); in assay [6], 0.00345 (inactive). In assay [5], the NADPH fluorescence slope is -7.6e-05 (inactive).

For the molecule `CCOC(=O)C1=C(c2ccccc2)Nc2nc(C)nn2C1c1cccc(OC)c1OC` (centres undefined), the cell count in assay [1] is 613. In addition, the inhibition in assay [1] was 1.7% (inactive); in assay [3], -152% (inactive); in assay [7], 5.33% (inactive); in assay [8] it was 15.1% (inactive). In assay [2], the inhibition of aggregation was -13.2% (inactive). Also, the nuclei count stood at 111% in assay [2] and 149% in assay [3]. Also, the fluorescence slope in assay [4] is -0.508 (inactive); in assay [6] it was 0.00365 (inactive). In addition, in assay [5], the NADPH fluorescence slope was -0.000215 (inactive).

As to `O=C1NC(=O)C2(CCC(C(=O)O)C2)N1` (centres undefined), in assay [1], the cell count stood at 557. Also, the inhibition in assay [1] is -17.5% (inactive); in assay [3] it was -72.3% (inactive); in assay [7], 13.2% (inactive); in assay [8], 17.5% (inactive). In assay [2], the inhibition of aggregation is -0.1% (inactive). In addition, the nuclei count in assay [2] amounted to 100%; in assay [3], 119%. Moreover, the fluorescence slope in assay [4] is -0.408 (inactive); in assay [6], 0.00541 (inactive). For the same molecule, the NADPH fluorescence slope in assay [5] was 3.7e-05 (inactive).

With `Cc1noc(C)c1C(=O)Nc1sc(C)c(C)c1C#N`, the cell count in assay [1] was 264. Further, the inhibition is 3.7% (inactive) in assay [1], -40.3% (inactive) in assay [3], -9.52% (inactive) in assay [7] and -43.8% (inactive) in assay [8]. In assay [2], the inhibition of aggregation was 7.6% (inactive). The nuclei count in assay [2] turned out to be 87.5%; in assay [3], 103%. Moreover, the fluorescence slope in assay [4] was -0.436 (inactive); in assay [6], 0.00444 (inactive). Besides, the NADPH fluorescence slope in assay [5] is -2.4e-06 (inactive).

Take `CC(C(=O)N1CCCCC1)n1ncn2cccc2c1=O` (centres undefined): the cell count in assay [1] was 397. Besides, the inhibition in assay [1] was -2.5% (inactive); in assay [3], -4.6% (inactive); in assay [7] it was 6.93% (inactive); in assay [8], 98.3% (active). In addition, the inhibition of aggregation in assay [2] was 0.4% (inactive). Moreover, the nuclei count in assay [2] was determined as 94.2%; in assay [3], 97.4%. The fluorescence slope is -0.595 (inactive) in assay [4] and 0.00463 (inactive) in assay [6]. Moreover, the NADPH fluorescence slope in assay [5] was -2.8e-05 (inactive).

For `O=c1c2ccccc2sn1-c1ccc(S(=O)(=O)N2CCCCC2)cc1`, the cell count in assay [1] is 539. Further, the inhibition is -20.9% (inactive) in assay [1], 53.4% (inactive) in assay [3], 3.69% (inactive) in assay [7] and 7.09% (inactive) in assay [8]. Further, the inhibition of aggregation in assay [2] is -8.4% (inactive). Also, the nuclei count in assay [2] turned out to be 115%; in assay [3], 83.7%. Besides, the fluorescence slope in assay [4] is -0.271 (inactive); in assay [6], 0.00829 (inactive). The NADPH fluorescence slope in assay [5] is -1.7e-05 (inactive).

In the case of `COc1ccc(N2CCN(C(=O)CSc3nnc(Cn4nnc5ccccc54)n3C)CC2)cc1`, the cell count in assay [1] was determined as 525. The inhibition in assay [1] was 5.7% (inactive); in assay [3], -48.7% (inactive); in assay [7], -9.14% (inactive); in assay [8], -5.63% (inactive). Further, the inhibition of aggregation in assay [2] is -2.8% (inactive). The nuclei count came out at 103% in assay [2] and 101% in assay [3]. Also, the results for the fluorescence slope in assay [4] and in assay [6] were -0.578 (inactive) and 0.0066 (inactive), respectively. In addition, in assay [5], the NADPH fluorescence slope is -2.5e-05 (inactive).

Turning to `Cc1ccccc1CS(=O)(=O)CCC(=O)N1CCN(c2ccc(N3CCOCC3)nn2)CC1`, in assay [1], the cell count came out at 318. In addition, the inhibition was -0.9% (inactive) in assay [1], -146% (inactive) in assay [3], 3.04% (inactive) in assay [7] and 12.2% (inactive) in assay [8]. The inhibition of aggregation in assay [2] is -19.9% (inactive). For the same molecule, the nuclei count in assay [2] came out at 81%; in assay [3], 87.2%. The fluorescence slope in assay [4] is -0.424 (inactive); in assay [6], 0.00541 (inactive). Moreover, in assay [5], the NADPH fluorescence slope is -8.7e-08 (inactive).

With `Cc1ccccc1NC(=O)N1C2CCCC1CC(NC(=O)C1CC1)C2` (centres undefined), the cell count in assay [1] came to 747. Further, the inhibition is -16.7% (inactive) in assay [1], 64.2% (inactive) in assay [3], 16.2% (inactive) in assay [7] and 16.2% (inactive) in assay [8]. Also, the inhibition of aggregation in assay [2] is -5.1% (inactive). The nuclei count in assay [2] stood at 107%; in assay [3] it was 94.5%. Further, the fluorescence slope in assay [4] was -0.361 (inactive); in assay [6] it was 0.00599 (inactive). For the same molecule, the NADPH fluorescence slope in assay [5] was 8.6e-05 (inactive).

In the case of `O=C(Nc1ccc2nn(-c3ccccc3)nc2c1)c1ccc(Br)o1`, in assay [1], the cell count came out at 355. For the same molecule, the inhibition in assay [1] was -1.7% (inactive); in assay [3], 6.4% (inactive); in assay [7] it was -22.8% (inactive); in assay [8], -70.4% (inactive). In assay [2], the inhibition of aggregation was 9.1% (inactive). Also, the nuclei count was 106% in assay [2] and 101% in assay [3]. Also, the fluorescence slope was -0.213 (inactive) in assay [4] and 0.00781 (inactive) in assay [6]. The NADPH fluorescence slope in assay [5] is -2.9e-05 (inactive).

For `CCOc1ccccc1N1CCN(c2nc(N)c(C#N)c(CC#N)c2C#N)CC1`, in assay [1], the cell count was 687. Besides, the inhibition in assay [1] was -1.7% (inactive); in assay [3] it was -68.9% (inactive); in assay [7], 20.4% (inactive); in assay [8] it was 17.9% (inactive). The inhibition of aggregation in assay [2] was -18.6% (inactive). Also, the nuclei count is 88.7% in assay [2] and 105% in assay [3]. The fluorescence slope was -0.592 (inactive) in assay [4] and 0.00416 (inactive) in assay [6]. Further, the NADPH fluorescence slope in assay [5] was -1e-05 (inactive).
